A short description of one data set: in vitro. Particulars: human, HepG2 cells.
The test system of data set [1] is Mycobacterium avium. Put plainly: Antimycobacterial activity against Isoniazid, rifampicin, ofloxacin and ethambutol-resistant Mycobacterium avium 330/88 assessed as complete growth inhibition after 21 days. Particulars: 330/88, 504 h. It counts as functional. The method, boiled down: (§1)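 M. tuberculosis 331/88 (H37Rv) inoculum diluted 10-3, M. avium 330/88 diluted 10-5. MIC is the lowest concentration giving complete growth inhibition. Isoniazid and p-aminosalicylic acid as references. Quadruplicate, repeated twice.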

Data set [2] relates to Mycobacterium avium. Kind of data set: Antimycobacterial activity against Isoniazid, rifampicin, ofloxacin and ethambutol-resistant Mycobacterium avium 330/88 assessed as complete growth inhibition after 14 days. It counts as functional. As to conditions: 330/88, 336 h. The gist of the method:
as §1

Data set [3] is described as follows: Selectivity index, ratio of IC50 for human HepG2 cells to MIC for Mycobacterium tuberculosis H37Rv. In kind it is toxicity, cell-based. Particulars: read-out: Selectivity Index. The gist of the method:
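Selectivity index = HepG2 IC50 / MIC. HepG2 cells (passage 3–4) grown in Eagle's MEM with 10% FBS, L-glutamine and non-essential amino acids. Compounds added from DMSO, eight concentrations in triplicate, tetrazolium-reduction colorimetric read-out.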

Data set [4] relates to Mycobacterium kansasii. Kind of data set: Antimycobacterial activity against Mycobacterium kansasii 235/80 assessed as complete growth inhibition after 7 days. As to conditions: 235/80, 168 h. In kind it is functional. The gist of the method: (§2)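 Dilutions of M. kansasii inoculum were 10-4 for strain 235/80 and 10-5 for clinical isolate 6509/96. MIC was the lowest concentration giving complete growth inhibition, run in quadruplicate and repeated twice.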

Data set [5] concerns Mycobacterium tuberculosis. Put plainly: Antimycobacterial activity against Mycobacterium tuberculosis H37Rv 331/88 assessed as complete growth inhibition after 21 days. In kind it is functional. As to conditions: H37Rv 331/88, 504 h. The method, boiled down: as §1
For data set [6], the system named is Mycobacterium tuberculosis. Put plainly: Antimycobacterial activity against Mycobacterium tuberculosis H37Rv 331/88 assessed as complete growth inhibition after 14 days. It counts as functional. Particulars: H37Rv 331/88, 336 h. The method, boiled down: as §1
The test system of another data set is HepG2. Kind of data set: Cytotoxicity against human HepG2 cells assessed as reduction in cell viability after 24 hrs by MTS assay. It counts as cell-based. As to conditions: HepG2, 24 h. The method, boiled down: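 HepG2 hepatocellular carcinoma cells (passage 3–4) were grown in Eagle's MEM with 10% FBS, 1% L-glutamine and non-essential amino acids. Compounds were added from DMSO at eight concentrations in triplicate, with 10% DMSO as the 0% viability control. Viability was read by tetrazolium salt reduction (CellTiter 96 AQueous One). IC50 is the concentration reducing viability to 50% of control.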

The test system of data set [7] is Mycobacterium kansasii. Put plainly: Antimycobacterial activity against clinical isolate Mycobacterium kansasii 6509/96 assessed as complete growth inhibition after 7 days. It counts as functional. As to conditions: 6509/96, 168 h. The method, boiled down:
as §2

In data set [8] the test system is Mycobacterium kansasii. Put plainly: Antimycobacterial activity against clinical isolate Mycobacterium kansasii 6509/96 assessed as complete growth inhibition after 14 days. It counts as functional. Particulars: 6509/96, 336 h. The gist of the method: as §2
Data set [9] concerns Mycobacterium kansasii. Kind of data set: Antimycobacterial activity against clinical isolate Mycobacterium kansasii 6509/96 assessed as complete growth inhibition after 21 days. In kind it is functional. Particulars: 6509/96, 504 h. The method, boiled down:
as §2

The test system of data set [10] is Mycobacterium kansasii. Kind of data set: Antimycobacterial activity against Mycobacterium kansasii 235/80 assessed as complete growth inhibition after 21 days. As to conditions: 235/80, 504 h. In kind it is functional. The gist of the method:
as §2

The subject of data set [11] is Mycobacterium kansasii. Put plainly: Antimycobacterial activity against Mycobacterium kansasii 235/80 assessed as complete growth inhibition after 14 days. It counts as functional. Particulars: 235/80, 336 h. The gist of the method: as §2
Data set [12] can be described thus: Inhibition of Mycobacterium tuberculosis H37Rv isocitrate lyase assessed as glyoxylate phenyl hydrazone formation at 10 uM.
Data set [13] relates to Enterococcus sp. Put plainly: Antimicrobial activity against Enterococcus sp. J 14365/08 after 24 hrs by microdilution method. In kind it is functional. Particulars: J 14365/08, 24 h. The method, boiled down: (§3)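 Broth microdilution in Mueller-Hinton broth, compounds dissolved in DMSO, final concentrations 500 to 0.49 µM. Benzylpenicillin and bacitracin were run as comparators. MIC was taken as 95% (IC95) or greater growth reduction versus control. Each determination was done twice.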

The subject of data set [14] is Staphylococcus epidermidis. Kind of data set: Antimicrobial activity against Staphylococcus epidermidis H 6966/08 after 24 hrs by microdilution method. In kind it is functional. As to conditions: H 6966/08, 24 h. The method, boiled down: as §3
A short description of data set [15]: Selectivity index, ratio of IC50 for human HepG2 cells to MIC for methicillin-resistant Staphylococcus aureus H 5996/08. The method, boiled down: (§4)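 Selectivity index = HepG2 IC50 / MIC. HepG2 cells (passage 3–4) grown in Eagle's MEM with 10% FBS, L-glutamine and non-essential amino acids. Compounds added from DMSO, eight concentrations in triplicate, tetrazolium-reduction colorimetric read-out. IC50 is the concentration reducing viability to 50% of control; 10% DMSO as 0% viability.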

Data set [16] relates to Staphylococcus aureus. Put plainly: Antimicrobial activity against methicillin-resistant Staphylococcus aureus H 5996/08 after 48 hrs by microdilution method. In kind it is functional. As to conditions: H 5996/08, 48 h. The gist of the method:
(§5)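 Mueller-Hinton broth microdilution; compounds dissolved in DMSO, final concentrations 500 to 0.49 µM. […] Benzylpenicillin and bacitracin as comparators. Each determination done twice.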

A short description of data set [17]: Selectivity index, ratio of IC50 for human HepG2 cells to MIC for Trichophyton mentagrophytes 445.
The subject of data set [18] is Staphylococcus aureus. Kind of data set: Antimicrobial activity against Staphylococcus aureus CCM 4516/08 after 24 hrs by microdilution method. In kind it is functional. As to conditions: CCM 4516/08, 24 h. The method, boiled down:
as §5

Data set [19] deals with Staphylococcus aureus. Kind of data set: Antimicrobial activity against methicillin-resistant Staphylococcus aureus H 5996/08 after 24 hrs by microdilution method. It counts as functional. Particulars: H 5996/08, 24 h. The gist of the method:
as §5

Data set [20] deals with Staphylococcus epidermidis. Kind of data set: Antimicrobial activity against Staphylococcus epidermidis H 6966/08 after 48 hrs by microdilution method. Particulars: H 6966/08, 48 h. It counts as functional. The method, boiled down:
as §3

Data set [21] deals with Trichophyton mentagrophytes. Put plainly: Antimicrobial activity against Trichophyton mentagrophytes 445 after 72 hrs by microdilution method. In kind it is functional. As to conditions: Trichophyton mentagrophytes, 445, 72 h. The gist of the method: (§6)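 Broth microdilution in RPMI 1640 with glutamine, with fluconazole and amphotericin B as references. For filamentous fungi, MIC is expressed as the IC50, i.e. the concentration giving 50% growth reduction versus control. Each determination was done twice.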

The nature of data set [22]: Selectivity index, ratio of IC50 for human HepG2 cells to MIC for atypical mycobacteria. The method, boiled down:
as §4

Data set [23] has as its system Staphylococcus aureus. Kind of data set: Antimicrobial activity against Staphylococcus aureus CCM 4516/08 after 48 hrs by microdilution method. As to conditions: CCM 4516/08, 48 h. In kind it is functional. The gist of the method:
as §5

In data set [24] the test system is Enterococcus sp. Put plainly: Antimicrobial activity against Enterococcus sp. J 14365/08 after 48 hrs by microdilution method. As to conditions: J 14365/08, 48 h. It counts as functional. The method, boiled down:
as §3

For data set [25], the system named is Trichophyton mentagrophytes. Put plainly: Antimicrobial activity against Trichophyton mentagrophytes 445 after 120 hrs by microdilution method. It counts as functional. As to conditions: Trichophyton mentagrophytes, 445, 120 h. The method, boiled down: as §6

Each structure is given as a SMILES string. In brackets after ≈: the same amount, converted by molar mass.

Regarding `NNC(=O)c1ccncc1` [ISONIAZID], the selectivity ratio was at least 31.3 in the data set “in vitro” and over 250 in [3]. Further, the MIC was over 250 µM in the data set with Mycobacterium avium [1]; over 250 µM in the data set with Mycobacterium avium [2]; over 250 µM in the data set with Mycobacterium kansasii [4]; 1 µM (≈ 0.137 µg/mL) in data set [5]; 0.5 µM (≈ 0.0686 µg/mL) in data set [6]; 2 µM (≈ 0.274 µg/mL) in the data set with Mycobacterium kansasii [7]. Also, the minimum inhibitory concentration (MIC) was 4 µM (≈ 0.549 µg/mL) in the data set with Mycobacterium kansasii [8], 4 µM (≈ 0.549 µg/mL) in the data set on Mycobacterium kansasii [9], over 250 µM in the data set with Mycobacterium kansasii [10] and over 250 µM in the data set with Mycobacterium kansasii [11]. Moreover, the IC50 in the data set with HepG2 was over 250 µM. For the same compound, the inhibition in data set [12] is 0%.
`CN(C)C(=O)Oc1ccc(Cl)cc1C(=O)Nc1ccc(F)cc1`: the MIC against Enterococcus sp. [13] is 125 µM (≈ 42.1 µg/mL); in the data set on Mycobacterium avium [1] it was 125 µM (≈ 42.1 µg/mL); in the data set with Mycobacterium avium [2] it was 125 µM (≈ 42.1 µg/mL); in [14] it was over 125 µM; in the data set on Mycobacterium kansasii [4], 62.5 µM (≈ 21 µg/mL); with Staphylococcus aureus [16], over 125 µM. In addition, the MIC was 125 µM (≈ 42.1 µg/mL) in the data set on Staphylococcus aureus [18]; over 125 µM with Staphylococcus aureus [19]; 32 µM (≈ 10.8 µg/mL) in data set [5]; 32 µM (≈ 10.8 µg/mL) in data set [6]; over 125 µM in data set [20]; 125 µM (≈ 42.1 µg/mL) in data set [21]. The MIC is over 125 µM in the data set with Staphylococcus aureus [23]; over 125 µM against Enterococcus sp. [24]; 125 µM (≈ 42.1 µg/mL) in [25]; 62.5 µM (≈ 21 µg/mL) in the data set with Mycobacterium kansasii [7]; 125 µM (≈ 42.1 µg/mL) with Mycobacterium kansasii [8]; 125 µM (≈ 42.1 µg/mL) with Mycobacterium kansasii [9]. The minimal inhibitory concentration (MIC) with Mycobacterium kansasii [10] and in the data set on Mycobacterium kansasii [11] was 125 µM (≈ 42.1 µg/mL) in each case. For the same compound, the selectivity ratio in data set [3] was 14. Also, the “Selectivity Index” value is “<=3.6” in [15], 3.6 in data set [17] and 3.6 in data set [22]. The half-inhibitory concentration (IC50) with HepG2 is 444 µM. Moreover, the inhibition in data set [12] came out at 8%.
Turning to `CN(C)C(=O)Oc1ccc(Cl)cc1C(=O)Nc1ccc(Cl)cc1`, the MIC in the data set on Enterococcus sp. [13] came to 125 µM (≈ 44.2 µg/mL); with Mycobacterium avium [1] it was 62.5 µM (≈ 22.1 µg/mL); in the data set with Mycobacterium avium [2], 62.5 µM (≈ 22.1 µg/mL); in [14], 125 µM (≈ 44.2 µg/mL); in the data set with Mycobacterium kansasii [4], 62.5 µM (≈ 22.1 µg/mL); in the data set on Staphylococcus aureus [16], 125 µM (≈ 44.2 µg/mL). The MIC against Staphylococcus aureus [18] turned out to be 62.5 µM (≈ 22.1 µg/mL); in the data set with Staphylococcus aureus [19], 62.5 µM (≈ 22.1 µg/mL); in data set [5] it was 16 µM (≈ 5.65 µg/mL); in data set [6], 16 µM (≈ 5.65 µg/mL); in data set [20], 125 µM (≈ 44.2 µg/mL); in data set [21], 31.2 µM (≈ 11 µg/mL). Besides, the MIC is 125 µM (≈ 44.2 µg/mL) in the data set on Staphylococcus aureus [23]; over 125 µM against Enterococcus sp. [24]; 31.2 µM (≈ 11 µg/mL) in data set [25]; 62.5 µM (≈ 22.1 µg/mL) in the data set on Mycobacterium kansasii [7]; 125 µM (≈ 44.2 µg/mL) with Mycobacterium kansasii [8]; 125 µM (≈ 44.2 µg/mL) in the data set with Mycobacterium kansasii [9]. The minimal inhibitory concentration (MIC) with Mycobacterium kansasii [10] and in the data set with Mycobacterium kansasii [11] was 62.5 µM (≈ 22.1 µg/mL) throughout. In data set [3], the selectivity ratio stood at 11.8. For the same compound, the “Selectivity Index” value in [15] was determined as 1.5; in data set [17] it was 6; in data set [22], 1.5. Moreover, the 50% inhibitory concentration (IC50) with HepG2 was 189 µM. Further, in data set [12], the inhibition is 6%.

The values are drawn from ChEMBL document CHEMBL3352384, “Synthesis and biological activity of new salicylanilide N,N-disubstituted carbamates and thiocarbamates” (Bioorg Med Chem, 2014).
